The source of these data is ChEMBL document CHEMBL2034856, “Synthesis and evaluation of 11β-(4-substituted phenyl) estradiol analogs: transition from estrogen receptor agonists to antagonists” (Bioorg Med Chem, 2012).

Structures are written as SMILES.

In experiment [1] the target is T1, Estrogen receptor (Homo sapiens) (UniProt P03372).
T1 sequence (whole entry): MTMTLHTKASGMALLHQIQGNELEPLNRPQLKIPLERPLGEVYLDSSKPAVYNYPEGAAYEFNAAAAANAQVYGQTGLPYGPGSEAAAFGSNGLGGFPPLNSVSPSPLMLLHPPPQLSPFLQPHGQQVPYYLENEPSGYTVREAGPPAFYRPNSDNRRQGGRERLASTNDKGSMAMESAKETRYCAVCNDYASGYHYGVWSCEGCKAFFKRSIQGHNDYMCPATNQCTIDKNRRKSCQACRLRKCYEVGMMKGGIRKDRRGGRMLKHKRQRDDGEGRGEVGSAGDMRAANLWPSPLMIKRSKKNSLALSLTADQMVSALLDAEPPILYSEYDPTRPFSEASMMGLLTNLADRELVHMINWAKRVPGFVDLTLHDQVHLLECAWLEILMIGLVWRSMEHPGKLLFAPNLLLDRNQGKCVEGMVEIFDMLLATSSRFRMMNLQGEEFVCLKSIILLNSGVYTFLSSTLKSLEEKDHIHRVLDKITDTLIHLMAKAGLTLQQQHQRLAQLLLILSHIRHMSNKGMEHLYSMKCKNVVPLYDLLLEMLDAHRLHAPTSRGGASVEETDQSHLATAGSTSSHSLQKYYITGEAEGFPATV
The experiment in a line: Mixed agonist and antagonist activity at Estrogen receptor expressed in human Ishikawa cells assessed as induction of alkaline phosphatase after 3 days by spectrophotometry relative to estradiol. Type of experiment: functional, cell-based. On the set-up: scale not given: the % may be the effect or the level left. In outline: (§1)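 Ishikawa endometrial adenocarcinoma cells were grown in phenol red-free medium with charcoal-stripped bovine serum, with steroids across at least 6 orders of magnitude, for 3 days. Cells were then washed and freeze-thawed, and alkaline phosphatase was read kinetically as p-nitrophenol at 405 nm from 5 mM p-nitrophenyl phosphate at pH 9.8. RSA is the ratio of 1/EC50 versus E2 ×100, from curve fitting. At least 3 experiments were run in duplicate.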

Experiment [2] has as its target T1, Estrogen receptor (Homo sapiens). In words: Agonist activity at Estrogen receptor expressed in human Ishikawa cells assessed as induction of alkaline phosphatase after 3 days by spectrophotometry relative to estradiol. Type of experiment: functional, cell-based. In outline:
as §1

Experiment [3] has as its target T2, Estrogen receptor (Bos taurus) (UniProt P49884).
T2 sequence (whole entry): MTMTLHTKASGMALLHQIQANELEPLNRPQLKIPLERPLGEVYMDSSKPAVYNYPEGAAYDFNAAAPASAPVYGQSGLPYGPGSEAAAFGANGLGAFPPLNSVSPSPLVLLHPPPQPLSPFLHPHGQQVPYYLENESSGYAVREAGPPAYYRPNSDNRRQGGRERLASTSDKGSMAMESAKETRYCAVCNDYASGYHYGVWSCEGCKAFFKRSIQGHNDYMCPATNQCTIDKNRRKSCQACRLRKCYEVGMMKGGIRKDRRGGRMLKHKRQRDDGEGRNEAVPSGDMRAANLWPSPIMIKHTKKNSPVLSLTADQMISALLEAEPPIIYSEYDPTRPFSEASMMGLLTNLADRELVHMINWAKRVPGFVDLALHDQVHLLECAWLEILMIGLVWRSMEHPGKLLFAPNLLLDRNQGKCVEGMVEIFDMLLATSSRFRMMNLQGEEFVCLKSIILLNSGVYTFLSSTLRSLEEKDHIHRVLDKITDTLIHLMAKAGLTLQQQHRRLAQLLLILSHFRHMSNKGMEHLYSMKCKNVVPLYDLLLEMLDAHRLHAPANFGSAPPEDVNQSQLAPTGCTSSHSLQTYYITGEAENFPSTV
In words: Displacement of [3H]estradiol from calf cytosolic ER relative to estradiol.

The target of experiment [4] is Estrogen receptor beta (Homo sapiens) (UniProt Q92731). The experiment in a line: Displacement of [3H]estradiol from human ERbeta LBD expressed in Escherichia coli.
The target in another experiment is T3, Estrogen receptor (Homo sapiens, UniProt P03372).
T3 sequence (P03372 whole entry): T1 sequence (whole entry)
In words: Antagonist activity at Estrogen receptor expressed in human Ishikawa cells assessed as inhibition of estradiol-induced increase in alkaline phosphatase after 3 days by spectrophotometry. The experiment is classed as functional, cell-based. The method, boiled down:
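Ishikawa cells were grown in phenol red-free, charcoal-stripped bovine serum medium. Compounds at 10−6 to 10−12 M were tested against 10−9 M E2 for 3 days. Ki came from curve fitting. At least 3 experiments were run in duplicate.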

Chain of Estrogen receptor beta (Homo sapiens) (Q92731 whole entry, the tested form may be a part): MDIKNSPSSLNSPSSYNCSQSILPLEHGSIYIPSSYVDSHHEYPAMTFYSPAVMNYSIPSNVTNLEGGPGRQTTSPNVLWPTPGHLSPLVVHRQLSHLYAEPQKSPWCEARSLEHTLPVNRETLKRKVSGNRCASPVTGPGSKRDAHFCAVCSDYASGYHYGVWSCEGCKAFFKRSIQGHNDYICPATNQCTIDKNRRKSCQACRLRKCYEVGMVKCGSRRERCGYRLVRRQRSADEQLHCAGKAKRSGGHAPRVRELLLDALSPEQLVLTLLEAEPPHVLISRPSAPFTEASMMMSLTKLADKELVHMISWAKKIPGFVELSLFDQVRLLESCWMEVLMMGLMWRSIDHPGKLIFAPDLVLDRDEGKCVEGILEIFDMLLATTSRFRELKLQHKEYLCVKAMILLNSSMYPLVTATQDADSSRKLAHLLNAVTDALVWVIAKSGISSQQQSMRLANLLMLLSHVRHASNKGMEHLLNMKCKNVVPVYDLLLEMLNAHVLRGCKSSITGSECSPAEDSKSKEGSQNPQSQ

As for `COc1ccc([C@H]2C[C@]3(C)[C@@H](O)CC[C@H]3[C@@H]3CCc4cc(O)ccc4[C@H]32)cc1`, in experiment [1], the Activity is 35%.

As for `C=C[C@H]1C[C@]2(C)[C@@H](O)CC[C@H]2[C@@H]2CCc3cc(O)ccc3[C@H]21`, the RSA in experiment [2] worked out at 70%.

In the case of `N#CC(=C(c1ccc(O)cc1)c1ccc(O)cc1)c1ccc(O)cc1`, the RBA in experiment [3] was found to be 166%.

Regarding `C[C@]12C[C@H](c3ccc(O)cc3)[C@@H]3c4ccc(O)cc4CC[C@H]3[C@@H]1CC[C@@H]2O`, the RBA in experiment [4] came out at 41%. Further, the RSA in experiment [2] is 17%.

`CO[C@H]1C[C@]2(C)[C@@H](O)CC[C@H]2[C@@H]2CCc3cc(O)ccc3[C@H]21`: the RSA in experiment [2] is 76%.

Molecule `COc1ccc(/C(=C(/C#N)c2ccc(O)cc2)c2ccc(O)cc2)cc1` had an RBA in experiment [3] of 17%.

One may read the Ki as the equilibrium dissociation constant of an inhibitor or competing ligand from its target. As to `C[C@]12C[C@H](c3ccc(OCCOCCOCCn4cc(CNC5=CC(=O)c6ccccc6C5=O)nn4)cc3)[C@@H]3c4ccc(O)cc4CC[C@H]3[C@@H]1CC[C@@H]2O`, the Ki on Estrogen receptor is 1.1 nM.

Consider `C[C@]12C[C@H](c3ccc(OCCCCCS(=O)(=O)C(F)(F)C(F)(F)F)cc3)[C@@H]3c4ccc(O)cc4CC[C@H]3[C@@H]1CC[C@@H]2O`, for which, in experiment [4], the RBA was 27%. In addition, the Ki at Estrogen receptor came to 5.3 nM.

In the case of `CN(C)CCOc1ccc([C@H]2C[C@]3(C)[C@@H](O)CC[C@H]3[C@@H]3CCc4cc(O)ccc4[C@H]32)cc1`, the RBA in experiment [4] amounted to 17%.
